Published values gathered from unrelated publications.
Compare with care: the assays were run in different laboratories.
CDK14: Cyclin-dependent kinase 14 (CDK14, Homo sapiens, UniProt O94921)
CDK14 with cyclin Y: Cyclin-dependent kinase 14, with cyclin Y (CDK14, Homo sapiens, UniProt O94921)

Structure (SMILES)	target	observed	mode	method	tested at	measurement	result
CC#CC(=O)N1CCC[C@H]1c1nc(-c2ccc(C(=O)Nc3ccccn3)cc2)c2c(N)nccn12	CDK14	enzyme activity	inhibitor		1 µM	inhibition	4%
Cc1ccc(NC(=O)c2ccnc(C(F)(F)F)c2)cc1-c1cc(OCCO)nc(N2CCOCC2)c1	CDK14	binding		competition with immobilised ligand	1 µM	remaining binding	100%
C1=C/COCc2cc(ccc2OCCN2CCCC2)Nc2nccc(n2)-c2cccc(c2)COC/1	CDK14	cell-free assay			0.1 µM	remaining signal	87%
CCCCC(=O)Nc1ccc(-c2ccc3ncn(CCC)c(=O)c3c2)cn1	CDK14	binding		competition with immobilised ligand	0.5 µM	remaining binding	100%
CO[C@@H]1[C@H](N(C)C(=O)c2ccccc2)C[C@H]2O[C@]1(C)n1c3ccccc3c3c4c(c5c6ccccc6n2c5c31)C(=O)NC4	CDK14	enzyme activity	inhibitor		1 µM	inhibition	0%
COc1ccc2oc(-c3ccc4nc(N)oc4c3)c/c(=N\c3ccccc3NC(=O)CCN)c2c1	CDK14 with cyclin Y	binding			1 µM	remaining binding	100%
CC(C)S(=O)(=O)c1ccc2nccc(Nc3ccc4sc(C5CCCC5)nc4c3)c2c1	CDK14 with cyclin Y	enzyme activity	inhibitor		1 µM	activity vs control	110%
CN1CCN(C(=O)c2ccc(NC(=O)Nc3ccc(N(C)c4ccnc(Nc5ccc(CS(C)(=O)=O)cc5)n4)cc3)cc2)CC1	CDK14	binding		competition with immobilised ligand	1 µM	remaining binding	81%
